ChEMBL document CHEMBL1154050, “Design, synthesis and hypolipidemic activity of novel 2-(naphthalen-2-yloxy)propionic acid derivatives as desmethyl fibrate analogs” (2009)
Calls of active or inactive are those of the source. No cut-off for these calls is given here.

Experiments:
Assay type in all cases: functional
Rattus norvegicus [1] = experiment: Antihyperlipidemic activity in high-cholesterol diet fed Wistar albino rat model assessed as reduction in serum total cholesterol level at 20 mg/kg, po; design: scale not given: the % may be the effect or the level left
Method in brief: (§1)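 Adult male rats given high cholesterol diet (2% cholesterol, 1% cholic acid) for 14 days, dosed orally at 20 mg/kg in 0.5% CMC on days 8–14. Normal-chow and HCD vehicle controls were included, n=6 per group. After a 12 h fast on day 14, tail blood was taken under mild ether anesthesia. Serum TC, TG and HDL were measured by kit spectrophotometry, and LDL was calculated by Friedewald's formula. Values are percent change versus the HCD control.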

Rattus norvegicus [2] = experiment: Antihyperlipidemic activity in high-cholesterol diet fed Wistar albino rat model assessed as increase in serum HDL level at 20 mg/kg, po; method in brief: as §1
Rattus norvegicus [3] = experiment: Antihyperlipidemic activity in high-cholesterol diet fed Wistar albino rat model assessed as reduction in serum LDL level at 20 mg/kg, po; design: scale not given: the % may be the effect or the level left; method in brief: as §1
Rattus norvegicus [4] = experiment: Antihyperlipidemic activity in high-cholesterol diet fed Wistar albino rat model assessed as ratio of LDL level to HDL level at 20 mg/kg, po
Method in brief: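 The ratio was calculated from group mean LDL and mean HDL. It used the HCD rat model (2% cholesterol, 1% cholic acid, 14 days), oral dosing at 20 mg/kg in 0.5% CMC on days 8–14, and n=6. Serum was taken from tail blood after a 12 h fast. HDL was measured by kit and LDL was derived by Friedewald's formula.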

Rattus norvegicus [5] = experiment: Antihyperlipidemic activity in high-cholesterol diet fed Wistar albino rat model assessed as reduction in serum triglyceride level at 20 mg/kg, po; method in brief: as §1

CC1=NN(C(=O)C(C)Oc2ccc3ccccc3c2)C(=O)C1 (centres undefined)
Activity (Rattus norvegicus [1]): 15.89%
Activity (Rattus norvegicus [2]): Active
Activity (Rattus norvegicus [3]): 21.74%
Ratio (Rattus norvegicus [4]): 4.54

CC(Oc1ccc2ccccc2c1)C(=O)N/N=C/c1ccc([N+](=O)[O-])cc1 (centres undefined)
Activity (Rattus norvegicus [1]): inactive
Activity (Rattus norvegicus [5]): inactive
Activity (Rattus norvegicus [2]): Active
Ratio (Rattus norvegicus [4]): 4.74

COc1ccc(/C=N/NC(=O)C(C)Oc2ccc3ccccc3c2)cc1 (centres undefined)
Activity (Rattus norvegicus [1]): inactive
Activity (Rattus norvegicus [2]): Active
Ratio (Rattus norvegicus [4]): 5.4

CC(Oc1ccc2ccccc2c1)C(=O)NNC(=S)Nc1ccccc1 (centres undefined)
Activity (Rattus norvegicus [1]): inactive
Activity (Rattus norvegicus [2]): Active
Ratio (Rattus norvegicus [4]): 5.7

C=CCNC(=S)NNC(=O)C(C)Oc1ccc2ccccc2c1 (centres undefined)
Activity (Rattus norvegicus [1]): inactive
Activity (Rattus norvegicus [2]): Active
Ratio (Rattus norvegicus [4]): 8.16

CC(Oc1ccc2ccccc2c1)C(=O)O (centres undefined)
Activity (Rattus norvegicus [2]): Active
Activity (Rattus norvegicus [3]): Active

CC(C)=NNC(=O)C(C)Oc1ccc2ccccc2c1 (centres undefined)
Activity (Rattus norvegicus [1]): inactive
Activity (Rattus norvegicus [2]): Active
Ratio (Rattus norvegicus [4]): 6.1

CC(Oc1ccc2ccccc2c1)c1n[nH]c(=S)o1 (centres undefined)
Activity (Rattus norvegicus [1]): 16.18%
Activity (Rattus norvegicus [5]): 26.78%
Activity (Rattus norvegicus [2]): 55.42%
Activity (Rattus norvegicus [3]): 19.58%
Ratio (Rattus norvegicus [4]): 3.29

Cc1ccc(C)c(OCCCC(C)(C)C(=O)O)c1 [GEMFIBROZIL]
Activity (Rattus norvegicus [1]): 4.68%
Activity (Rattus norvegicus [5]): 22.23%
Activity (Rattus norvegicus [2]): 25.18%
Ratio (Rattus norvegicus [4]): 4.81

CC(Oc1ccc2ccccc2c1)C(=O)N1N=C(c2ccccc2)CC1(O)c1ccccc1 (centres undefined)
Activity (Rattus norvegicus [1]): inactive
Activity (Rattus norvegicus [5]): inactive
Activity (Rattus norvegicus [2]): 49.73%
Ratio (Rattus norvegicus [4]): 3.99

CC(Oc1ccc2ccccc2c1)c1n[nH]c(=S)n1-c1ccccc1 (centres undefined)
Activity (Rattus norvegicus [1]): inactive
Activity (Rattus norvegicus [5]): inactive
Activity (Rattus norvegicus [2]): 47.78%
Activity (Rattus norvegicus [3]): Active
Ratio (Rattus norvegicus [4]): 3.75

CCn1c(C(C)Oc2ccc3ccccc3c2)n[nH]c1=S (centres undefined)
Activity (Rattus norvegicus [1]): inactive
Activity (Rattus norvegicus [5]): 20.88%
Activity (Rattus norvegicus [2]): 48.25%
Activity (Rattus norvegicus [3]): Active
Ratio (Rattus norvegicus [4]): 3.61

CCSc1nnc(C(C)Oc2ccc3ccccc3c2)n1CC (centres undefined)
Activity (Rattus norvegicus [1]): inactive
Activity (Rattus norvegicus [5]): inactive
Activity (Rattus norvegicus [2]): Active
Activity (Rattus norvegicus [3]): Active
Ratio (Rattus norvegicus [4]): 4.5

CCSc1nnc(C(C)Oc2ccc3ccccc3c2)n1-c1ccccc1 (centres undefined)
Activity (Rattus norvegicus [1]): 19.44%
Activity (Rattus norvegicus [5]): 19.07%
Activity (Rattus norvegicus [2]): 51.21%
Activity (Rattus norvegicus [3]): 19.15%
Ratio (Rattus norvegicus [4]): 3.4

CCNC(=S)NNC(=O)C(C)Oc1ccc2ccccc2c1 (centres undefined)
Activity (Rattus norvegicus [1]): inactive
Activity (Rattus norvegicus [2]): Active
Ratio (Rattus norvegicus [4]): 6.71

C/C(=N\NC(=O)C(C)Oc1ccc2ccccc2c1)c1ccc(Br)cc1 (centres undefined)
Activity (Rattus norvegicus [1]): inactive
Activity (Rattus norvegicus [2]): Active
Ratio (Rattus norvegicus [4]): 6.04

COc1ccc(NC(=O)C(C)Oc2ccc3ccccc3c2)cc1 (centres undefined)
Activity (Rattus norvegicus [1]): inactive
Activity (Rattus norvegicus [2]): Active
Ratio (Rattus norvegicus [4]): 5.19
